Reference: PMC5059843 (Molecular pharmaceutics, 2016)
Where “and” joins values, the source holds several entries; their conditions need not be identical. Equal values may be shown once. Read-outs that look alike come from different tables or passages of the source.

Legend:
CYP3A4 [1] = biological target: T1, CYP3A4 (Homo sapiens, UniProt P08684); assay: Spectral MIC formation in CYP3A4 baculosomes, SVD and kinetic modeling; type: biochemical
[2] = Rat pharmacokinetics of PPT alone; type: in vivo
[3] = Rat plasma equilibrium dialysis; type: in vitro ADME; conditions: pH 7.4
Outline: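 Rat plasma spiked with test compound to a final 2 μM. Dialysed in a 96-well equilibrium dialyser, plasma on one side and blank phosphate buffer (pH 7.4) on the other. Incubated 20 h at 37 °C under 5% CO2. The unbound fraction was determined from the two sides.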

CYP3A4 [4] = biological target: T1, CYP3A4; assay: In vitro TDI assay in pooled HLM; type: biochemical
CYP3A4 [5] = biological target: T1, CYP3A4; assay: Stopped-flow binding kinetics of ligand to purified CYP3A4; conditions: for k2: dissociation rate from KS=k2/k1
CYP3A4 [6] = biological target: T1, CYP3A4; type: biochemical
rat CYP3A = type: biochemical
[7] = 3A4 baculosomes, Figure 3 scheme
[8] = baculosomes, end of kinetic experiment (~30 min), 100 μM PPT

T1 sequence (P08684 whole entry): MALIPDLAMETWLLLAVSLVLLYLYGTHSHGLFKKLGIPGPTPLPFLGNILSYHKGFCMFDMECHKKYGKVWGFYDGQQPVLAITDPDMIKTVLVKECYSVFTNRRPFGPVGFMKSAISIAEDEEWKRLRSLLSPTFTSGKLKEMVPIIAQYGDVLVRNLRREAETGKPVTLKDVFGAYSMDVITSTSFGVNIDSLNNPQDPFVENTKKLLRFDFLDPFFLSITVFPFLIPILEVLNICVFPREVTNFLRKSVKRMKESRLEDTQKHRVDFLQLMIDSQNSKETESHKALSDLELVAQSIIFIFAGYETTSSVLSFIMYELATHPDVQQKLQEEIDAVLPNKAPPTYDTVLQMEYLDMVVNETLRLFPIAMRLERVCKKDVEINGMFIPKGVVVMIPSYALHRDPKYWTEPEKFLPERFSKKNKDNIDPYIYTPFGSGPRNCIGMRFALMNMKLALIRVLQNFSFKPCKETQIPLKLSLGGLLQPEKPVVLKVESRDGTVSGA

COc1cc([C@@H]2c3cc4c(cc3[C@H](O)[C@H]3COC(=O)[C@H]23)OCO4)cc(OC)c1OC [PPT, Podophyllotoxin]
k3 (Fe3+:carbene formation) (CYP3A4 [1]; 3A4 baculosomes, 100 μM PPT, Figure 3 scheme, footnote b: fixed value): 1.8 min⁻¹ | k4 (carbene release, enzyme regeneration) (CYP3A4 [1]; [7]): 0.0780 ± 0.0186 min⁻¹ | k5 (reduction to Fe2+:carbene) (CYP3A4 [1]; [7]): 0.0804 ± 0.0228 min⁻¹ | k6 (P420 formation from EI) (CYP3A4 [1]; [7]): 0.1224 ± 0.0252 min⁻¹ | k7 (P420 degradation) (CYP3A4 [1]; [7]): 0.0636 ± 0.0048 min⁻¹ | fraction of total P450 as free P450 (CYP3A4 [1]; [8]): 15.0 ± 0.8% | fraction of total P450 in the inactivated form (Fe2+:carbene) (CYP3A4 [1]; [8]): 52.0 ± 5.8% | enzyme regeneration through carbene release, baculosomes versus HLM (CYP3A4 [1]; faster in baculosomes than in HLM): about 3 fold | mean Cmax,unbound ([2]; PPT alone, 2-compartmental model): 0.17 µM | Cmax ([2]; male, Sprague-Dawley, plasma): 3.94 µM | half-life ([2]; male, Sprague-Dawley, plasma): 37 min | fraction unbound at 20 h, 2 μM [3]: 0.044 ± 0.006 | k3 (CYP3A4 [4]; Q model): 95.3 ± 1.7 min⁻¹ | k5 (CYP3A4 [4]; Q model): 3.89e+07 ± 1.63e+07 M⁻¹ s⁻¹ | k7 (CYP3A4 [4]; Q model): 0.23 ± 0.07 min⁻¹ | k8 (CYP3A4 [4]; Q model): 0.081 ± 0.012 min⁻¹ | k10 (CYP3A4 [4]; Q model): 0.011 ± 0.001 min⁻¹ | α (CYP3A4 [4]; Q model): 0.21 ± 0.08 | k5 (CYP3A4 [4]; QI model): 5.618e+07 ± 2.612e+07 M⁻¹ s⁻¹ | k8 (CYP3A4 [4]; QI model): 0.15 ± 0.04 min⁻¹ | k9 (CYP3A4 [4]; QI model): 0.011 ± 0.001 min⁻¹ | k10 (CYP3A4 [4]; QI model): 0.017 ± 006 min⁻¹ | α (CYP3A4 [4]; QI model): 0.16 ± 0.07 | k3 (CYP3A4 [4]; QI model (ESI-QI scheme, Figure 5a)): 94.9 ± 1.6 min⁻¹ | k7 (CYP3A4 [4]; QI model, Fe3+:carbene formation): 0.50 ± 0.23 min⁻¹ | k2 (CYP3A4 [5]; used for 3A4 baculosomes model): 10600 min⁻¹ | k2 (CYP3A4 [5]; used for HLM model): 10600 min⁻¹ | experimentally determined on-rate (k1) used in the TDI model (CYP3A4 [5]; fixed in the TDI model fitting): 270 µM/s | k1 (CYP3A4 [5]; from binding kinetic experiment, used for HLM model): 1080 min⁻¹ | k4 (carbene release, enzyme regeneration) (CYP3A4 [6]; HLM, Figure 3 scheme): 0.0195 ± 0.000 min⁻¹ | k6 (P420 formation from EI) (CYP3A4 [6]; HLM, Figure 3 scheme): 0.0506 ± 0.0401 min⁻¹ | k7 (P420 degradation) (CYP3A4 [6]; HLM, Figure 3 scheme): 0 min⁻¹ | k3 (Fe3+:carbene formation) (CYP3A4 [6]; HLM, Figure 3 scheme, listed as carries footnote b: fixed value): 1.134 ± 0.156 min⁻¹ | fraction of cytochrome P450 in the Fe2+:carbene form (CYP3A4 [6]; HLM, end of the experiments): 17.2 ± 2.2% | fraction of cytochrome P450 in the P420 form (CYP3A4 [6]; HLM, end of the experiments): 24.0 ± 2.1% | fraction of cytochrome P450 in the free form (CYP3A4 [6]; HLM, end of the experiments): 40.7 ± 7.3% | net rate constant for Fe2+:carbene formation (enzyme inactivation) (CYP3A4 [6]; spectral MIC formation experiments in HLM): 0.020 min⁻¹ | k6/KI2 (rat CYP3A): 6.1e+07 ± 1.68e+07 M⁻¹ s⁻¹ | k7 (rat CYP3A): 0.12 ± 0.02 min⁻¹ and 0.11 ± 0.02 min⁻¹
